Measured values published in ChEMBL document CHEMBL4837264, “Rational Design, Optimization, and Biological Evaluation of Novel MEK4 Inhibitors against Pancreatic Adenocarcinoma” (ACS Med Chem Lett, 2021).
Activity calls are given as the source filed them. The rule behind the calls is not given here.

Legend:
[1] = molecular target: Mitogen-activated protein kinase 8 (Homo sapiens) (UniProt P45983); assay: Inhibition of wild type full length human JNK1 (M1 to Q384 residues) expressed in mammalian expression system at 10 uM measured by Kinomescan assay
Mitogen-activated protein kinase 8 (Homo sapiens), sequence (P45983 whole entry, the tested form may be a part): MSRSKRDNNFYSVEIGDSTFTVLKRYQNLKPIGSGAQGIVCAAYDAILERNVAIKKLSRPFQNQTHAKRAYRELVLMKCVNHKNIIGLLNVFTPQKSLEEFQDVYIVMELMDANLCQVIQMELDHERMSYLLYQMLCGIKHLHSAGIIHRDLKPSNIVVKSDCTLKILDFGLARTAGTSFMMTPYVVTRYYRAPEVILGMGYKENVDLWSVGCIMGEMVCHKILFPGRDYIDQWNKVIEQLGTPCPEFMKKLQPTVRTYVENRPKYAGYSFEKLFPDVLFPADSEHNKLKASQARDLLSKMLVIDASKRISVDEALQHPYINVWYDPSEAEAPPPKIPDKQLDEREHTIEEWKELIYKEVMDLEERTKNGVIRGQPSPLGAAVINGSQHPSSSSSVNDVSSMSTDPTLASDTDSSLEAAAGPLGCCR
Summary of the method: (§1)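 Kinome-wide binding scan on the scanEDGE DiscoverX platform, covering 97 kinases, each tested at a single compound concentration of 10 μM.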

[2] = molecular target: Mitogen-activated protein kinase 3 (Homo sapiens) (UniProt P27361); assay: Inhibition of wild type full length human ERK1 (M1 to P397 residues) expressed in bacterial expression system at 10 uM measured by Kinomescan assay; summary of the method: as §1
Mitogen-activated protein kinase 3 (Homo sapiens), sequence (P27361 whole entry, the tested form may be a part): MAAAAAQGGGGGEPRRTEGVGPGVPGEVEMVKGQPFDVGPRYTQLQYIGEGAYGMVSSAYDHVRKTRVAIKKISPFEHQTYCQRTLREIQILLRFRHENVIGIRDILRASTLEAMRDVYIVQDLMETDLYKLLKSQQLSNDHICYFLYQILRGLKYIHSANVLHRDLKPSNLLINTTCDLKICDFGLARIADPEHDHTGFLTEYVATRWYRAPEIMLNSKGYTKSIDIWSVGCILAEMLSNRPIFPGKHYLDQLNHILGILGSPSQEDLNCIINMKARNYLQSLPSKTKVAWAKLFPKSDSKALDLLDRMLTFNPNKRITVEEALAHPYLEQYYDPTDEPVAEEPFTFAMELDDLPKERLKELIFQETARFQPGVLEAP

[3] = molecular target: Serine/threonine-protein kinase B-raf (Homo sapiens) (UniProt P15056); assay: Inhibition of wild type partial length human BRAF (S429 to E741) expressed in mammalian expression system at 10 uM measured by Kinomescan assay; summary of the method: as §1
Cytochrome P450 1A2 = Cytochrome P450 1A2 (Homo sapiens, UniProt P05177); assay: Inhibition of CYP1A2 (unknown origin); type: ADME
Cytochrome P450 1A2, sequence (P05177 whole entry): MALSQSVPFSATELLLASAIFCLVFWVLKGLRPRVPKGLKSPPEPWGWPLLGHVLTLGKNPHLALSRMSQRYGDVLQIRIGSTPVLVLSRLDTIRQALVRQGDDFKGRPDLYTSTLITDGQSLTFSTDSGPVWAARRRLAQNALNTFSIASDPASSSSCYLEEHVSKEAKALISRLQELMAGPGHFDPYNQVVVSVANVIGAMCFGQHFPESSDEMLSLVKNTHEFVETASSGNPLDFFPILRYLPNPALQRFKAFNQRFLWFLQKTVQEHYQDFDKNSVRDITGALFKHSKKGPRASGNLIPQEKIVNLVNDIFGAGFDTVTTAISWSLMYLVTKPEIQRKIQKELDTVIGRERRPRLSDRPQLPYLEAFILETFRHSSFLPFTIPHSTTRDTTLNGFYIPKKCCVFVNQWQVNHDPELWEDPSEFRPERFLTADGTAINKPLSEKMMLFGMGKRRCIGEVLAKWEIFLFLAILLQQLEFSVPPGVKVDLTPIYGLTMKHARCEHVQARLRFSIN

[4] = molecular target: T1, Dual specificity mitogen-activated protein kinase kinase 6 (Homo sapiens) (UniProt P52564); assay: Inhibition of human MEK6 in human HEK293T cells assessed as inhibition of anisomycin-induced p38 MAPK phosphorylation at 100 uM measured after 5 hrs by Western blot assay; type: cell-based
T1 sequence (whole entry): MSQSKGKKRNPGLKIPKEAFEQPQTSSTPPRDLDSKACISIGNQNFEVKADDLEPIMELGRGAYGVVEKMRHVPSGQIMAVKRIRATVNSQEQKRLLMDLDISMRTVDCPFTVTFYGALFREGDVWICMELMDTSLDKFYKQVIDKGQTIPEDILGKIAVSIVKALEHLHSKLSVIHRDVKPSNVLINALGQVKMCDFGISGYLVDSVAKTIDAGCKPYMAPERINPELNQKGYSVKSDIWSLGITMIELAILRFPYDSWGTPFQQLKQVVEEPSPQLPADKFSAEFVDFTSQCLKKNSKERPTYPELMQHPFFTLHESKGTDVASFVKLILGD
Summary of the method: (§2)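 HEK293T cells pretreated with anisomycin (3 μg/mL) for 45 min, then given inhibitor (100 μM) for 5 h. Phospho- and total p42/44 MAPK and p38 MAPK, plus MEK7, detected by Western blot with HSP90 as loading control. Blots representative of at least three biological replicates.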

[5] = molecular target: Dual specificity mitogen-activated protein kinase kinase 2 (Homo sapiens) (UniProt P36507); assay: Inhibition of human MEK2 in human HEK293T cells assessed as reversal of anisomycin-induced decrease of p42/44 MAPK phosphorylation at 100 uM measured after 5 hrs by Western blot assay; type: cell-based; summary of the method: as §2
Dual specificity mitogen-activated protein kinase kinase 2 (Homo sapiens), sequence (P36507 whole entry, the tested form may be a part): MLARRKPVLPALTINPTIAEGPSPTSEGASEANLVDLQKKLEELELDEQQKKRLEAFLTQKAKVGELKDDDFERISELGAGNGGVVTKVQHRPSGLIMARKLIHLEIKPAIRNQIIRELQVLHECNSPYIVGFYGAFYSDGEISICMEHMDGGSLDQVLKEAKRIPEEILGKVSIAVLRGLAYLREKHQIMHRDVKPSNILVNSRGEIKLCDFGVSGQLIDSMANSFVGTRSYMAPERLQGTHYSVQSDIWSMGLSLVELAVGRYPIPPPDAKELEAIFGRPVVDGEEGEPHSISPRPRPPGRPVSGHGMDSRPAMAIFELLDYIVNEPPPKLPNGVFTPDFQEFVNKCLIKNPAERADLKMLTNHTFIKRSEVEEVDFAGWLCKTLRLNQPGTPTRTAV

[6] = molecular target: T2, Dual specificity mitogen-activated protein kinase kinase 3 (Homo sapiens) (UniProt P46734); assay: Inhibition of human MEK3 in human HEK293T cells assessed as inhibition of anisomycin-induced p38 MAPK phosphorylation at 100 uM measured after 5 hrs by Western blot assay; type: cell-based; summary of the method: as §2
T2 sequence (whole entry): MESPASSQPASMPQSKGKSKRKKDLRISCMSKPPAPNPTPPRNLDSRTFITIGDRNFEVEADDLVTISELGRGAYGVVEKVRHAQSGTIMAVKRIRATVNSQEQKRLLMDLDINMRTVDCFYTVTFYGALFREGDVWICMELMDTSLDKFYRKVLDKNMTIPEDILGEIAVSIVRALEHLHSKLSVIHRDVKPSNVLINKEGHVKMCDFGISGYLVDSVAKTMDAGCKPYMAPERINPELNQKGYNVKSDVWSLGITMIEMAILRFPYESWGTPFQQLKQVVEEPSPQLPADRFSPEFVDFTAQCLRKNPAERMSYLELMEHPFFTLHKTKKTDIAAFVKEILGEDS

Cytochrome P450 3A5 = Cytochrome P450 3A5 (Homo sapiens, UniProt P20815); assay: Inhibition of CYP3A5 (unknown origin); type: ADME
MIA PaCa-2 [7] = assay: Antiproliferative activity against human MIA PaCa-2 cells assessed as inhibition of cell proliferation in presence of […] at 10 uM measured after 72 hrs; type: functional, cell-based
Summary of the method: (§3)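 CD18 or MiaPaCa2 cells (~30,000) treated for 72 h with DMSO, U0126 (1 or 5 μM), MEK4 inhibitor (10 μM), or the combination. Cells trypsinized and counted, with counts normalized to DMSO; two-way ANOVA. Interaction expressed as CDI = AB/(A × B) from the normalized ratios, mean ± SEM of three biological replicates.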

[8] = molecular target: T3, Dual specificity mitogen-activated protein kinase kinase 7 (Homo sapiens) (UniProt O14733); assay: Inhibition of human MEK7 in human HEK293T cells assessed as decrease of MEK7 expression in presence of anisomycin at 100 uM measured after 5 hrs by Western blot assay; type: cell-based
T3 sequence (whole entry): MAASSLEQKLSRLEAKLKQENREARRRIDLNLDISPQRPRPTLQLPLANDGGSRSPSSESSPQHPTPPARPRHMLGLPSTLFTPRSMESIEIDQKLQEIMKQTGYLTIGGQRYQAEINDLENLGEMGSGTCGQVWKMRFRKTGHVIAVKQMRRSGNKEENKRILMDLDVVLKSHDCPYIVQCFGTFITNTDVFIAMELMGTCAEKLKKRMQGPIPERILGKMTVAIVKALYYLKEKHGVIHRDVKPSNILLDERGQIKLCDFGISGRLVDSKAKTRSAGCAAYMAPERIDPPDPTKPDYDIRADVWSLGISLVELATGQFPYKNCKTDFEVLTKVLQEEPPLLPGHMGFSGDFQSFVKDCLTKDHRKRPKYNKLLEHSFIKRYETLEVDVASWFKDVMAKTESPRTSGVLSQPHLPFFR
Summary of the method: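 HEK293T cells pretreated with anisomycin (3 μg/mL) for 45 min, then exposed to inhibitor (100 μM) for 5 h. MEK7 levels were read by Western blot with HSP90 as loading control. Blots are representative of at least three biological replicates.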

[9] = molecular target: T2, Dual specificity mitogen-activated protein kinase kinase 3 (Homo sapiens); assay: Inhibition of human wild type full length MEK3 (M1 to S318) expressed in mammalian expression system at 1 uM measured by Kinomescan assay
[10] = molecular target: T1, Dual specificity mitogen-activated protein kinase kinase 6 (Homo sapiens); assay: Inhibition of human wild type partial length MEK6 (K36 to D344 residues) expressed in bacterial expression system at 10 uM measured by Kinomescan assay; summary of the method: as §1
Cytochrome P450 3A4 = Cytochrome P450 3A4 (Homo sapiens, UniProt P08684); assay: Inhibition of CYP3A4 (unknown origin); type: ADME
Cytochrome P450 3A4, sequence (P08684 whole entry): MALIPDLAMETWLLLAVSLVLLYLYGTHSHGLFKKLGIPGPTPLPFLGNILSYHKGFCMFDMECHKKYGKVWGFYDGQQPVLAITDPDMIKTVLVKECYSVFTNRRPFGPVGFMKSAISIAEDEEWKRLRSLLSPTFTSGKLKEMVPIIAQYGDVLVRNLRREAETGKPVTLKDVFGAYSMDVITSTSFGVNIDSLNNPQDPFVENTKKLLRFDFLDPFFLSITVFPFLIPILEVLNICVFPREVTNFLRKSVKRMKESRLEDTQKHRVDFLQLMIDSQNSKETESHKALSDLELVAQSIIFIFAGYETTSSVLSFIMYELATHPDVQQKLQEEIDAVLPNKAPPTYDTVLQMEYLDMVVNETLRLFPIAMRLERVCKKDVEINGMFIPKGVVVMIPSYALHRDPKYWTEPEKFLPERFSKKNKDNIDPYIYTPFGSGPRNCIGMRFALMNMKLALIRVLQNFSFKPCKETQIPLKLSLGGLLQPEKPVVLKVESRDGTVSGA

Cytochrome P450 2C9 = Cytochrome P450 2C9 (Homo sapiens, UniProt P11712); assay: Inhibition of CYP2C9 (unknown origin); type: ADME
[11] = molecular target: Dual specificity mitogen-activated protein kinase kinase 1 (Homo sapiens) (UniProt Q02750); assay: Inhibition of human MEK1 in human HEK293T cells assessed as reversal of anisomycin-induced decrease of p42/44 MAPK phosphorylation at 100 uM measured after 5 hrs by Western blot assay; type: cell-based; summary of the method: as §2
Dual specificity mitogen-activated protein kinase kinase 1 (Homo sapiens), sequence (Q02750 whole entry, the tested form may be a part): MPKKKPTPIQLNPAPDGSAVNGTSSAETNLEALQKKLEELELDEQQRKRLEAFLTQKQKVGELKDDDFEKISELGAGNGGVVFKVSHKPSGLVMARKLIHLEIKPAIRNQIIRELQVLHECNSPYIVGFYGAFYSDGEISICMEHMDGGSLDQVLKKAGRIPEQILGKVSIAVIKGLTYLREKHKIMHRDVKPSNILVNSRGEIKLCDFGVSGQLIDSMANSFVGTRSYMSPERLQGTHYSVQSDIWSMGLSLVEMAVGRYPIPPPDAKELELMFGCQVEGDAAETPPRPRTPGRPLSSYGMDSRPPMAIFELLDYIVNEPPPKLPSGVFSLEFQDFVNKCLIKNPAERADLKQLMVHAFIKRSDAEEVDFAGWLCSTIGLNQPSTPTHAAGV

HPAF-II [12] = assay: Antiproliferative activity against human HPAF-II cells assessed as inhibition of cell proliferation in presence of […] at 10 uM measured after 72 hrs; type: functional, cell-based; summary of the method: as §3
HPAF-II [13] = assay: Antiproliferative activity against human HPAF-II cells assessed as inhibition of cell proliferation measured after 72 hrs; type: functional, cell-based
Summary of the method: (§4)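 Cells (~30,000; HEK293T, or pancreatic CD18 and MiaPaCa2) exposed to DMSO or a range of inhibitor doses for 72 h, then trypsinized and counted. Counts normalized to the DMSO control. Mean ± SD; three biological replicates; one-way ANOVA.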

[14] = molecular target: T2, Dual specificity mitogen-activated protein kinase kinase 3 (Homo sapiens); assay: Inhibition of human wild type full length MEK3 (M1 to S318) expressed in mammalian expression system at 10 uM measured by Kinomescan assay; summary of the method: as §1
[15] = molecular target: Dual specificity mitogen-activated protein kinase kinase 1 (Homo sapiens) (UniProt Q02750); assay: Inhibition of human MEK1 in human HPAF-II cells assessed as decrease of p42/44 MAPK phosphorylation in presence of U0126 at 10 uM measured after 5 hrs by Westren blot assay; type: cell-based
Summary of the method: (§5)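 CD18 or MiaPaCa2 cells pretreated with U0126 (1 or 5 μM) for 1 h, then MEK4 inhibitor (10 μM) added for 5 h. Phospho- and total p42/44 MAPK detected by Western blot with HSP90 as loading control. Blots representative of at least three biological replicates.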

[16] = molecular target: T3, Dual specificity mitogen-activated protein kinase kinase 7 (Homo sapiens); assay: Inhibition of human wild type full length MEK7 (M1 to R417 residues) expressed in mammalian expression system at 10 uM measured by Kinomescan assay
[17] = molecular target: Dual specificity mitogen-activated protein kinase kinase 1 (Homo sapiens) (UniProt Q02750); assay: Inhibition of human MEK1 in human MIA PaCa-2 cells assessed as decrease of p42/44 MAPK phosphorylation in presence of U0126 at 10 uM measured after 5 hrs by Westren blot assay; type: cell-based; summary of the method: as §5
[18] = molecular target: T1, Dual specificity mitogen-activated protein kinase kinase 6 (Homo sapiens); assay: Inhibition of human wild type partial length MEK6 (K36 to D344 residues) expressed in bacterial expression system at 1 uM measured by Kinomescan assay
MIA PaCa-2 [19] = assay: Antiproliferative activity against human MIA PaCa-2 cells assessed as inhibition of cell proliferation measured after 72 hrs; type: functional, cell-based; summary of the method: as §4
[20] = molecular target: Dual specificity mitogen-activated protein kinase kinase 2 (Homo sapiens) (UniProt P36507); assay: Inhibition of human MEK2 in human MIA PaCa-2 cells assessed as decrease of p42/44 MAPK phosphorylation in presence of U0126 at 10 uM measured after 5 hrs by Westren blot assay; type: cell-based; summary of the method: as §5
[21] = molecular target: Mitogen-activated protein kinase 9 (Homo sapiens) (UniProt P45984); assay: Inhibition of wild type full length human JNK2 (M1 to Q382 residues) expressed in mammalian expression system at 10 uM measured by Kinomescan assay; summary of the method: as §1
Mitogen-activated protein kinase 9 (Homo sapiens), sequence (P45984 whole entry, looked up, the tested form may be a part): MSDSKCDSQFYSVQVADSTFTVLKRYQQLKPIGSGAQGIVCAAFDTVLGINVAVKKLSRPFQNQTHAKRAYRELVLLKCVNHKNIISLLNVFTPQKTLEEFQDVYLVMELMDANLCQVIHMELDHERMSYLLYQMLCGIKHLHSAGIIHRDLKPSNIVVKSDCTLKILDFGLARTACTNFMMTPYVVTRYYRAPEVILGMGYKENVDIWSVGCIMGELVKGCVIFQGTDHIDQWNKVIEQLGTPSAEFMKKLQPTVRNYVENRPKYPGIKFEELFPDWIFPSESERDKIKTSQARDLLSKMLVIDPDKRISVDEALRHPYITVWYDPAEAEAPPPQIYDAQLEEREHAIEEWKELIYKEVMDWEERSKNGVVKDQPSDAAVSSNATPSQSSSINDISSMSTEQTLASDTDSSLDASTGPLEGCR

[22] = molecular target: Dual specificity mitogen-activated protein kinase kinase 2 (Homo sapiens) (UniProt P36507); assay: Inhibition of human MEK2 in human HPAF-II cells assessed as decrease of p42/44 MAPK phosphorylation in presence of U0126 at 10 uM measured after 5 hrs by Westren blot assay; type: cell-based
[23] = molecular target: RAF proto-oncogene serine/threonine-protein kinase (Homo sapiens) (UniProt P04049); assay: Inhibition of wild type partial length human RAF(I330 to T640 residues) expressed in bacterial expression system at 10 uM measured by Kinomescan assay; summary of the method: as §1
RAF proto-oncogene serine/threonine-protein kinase (Homo sapiens), sequence (P04049 whole entry, the tested form may be a part): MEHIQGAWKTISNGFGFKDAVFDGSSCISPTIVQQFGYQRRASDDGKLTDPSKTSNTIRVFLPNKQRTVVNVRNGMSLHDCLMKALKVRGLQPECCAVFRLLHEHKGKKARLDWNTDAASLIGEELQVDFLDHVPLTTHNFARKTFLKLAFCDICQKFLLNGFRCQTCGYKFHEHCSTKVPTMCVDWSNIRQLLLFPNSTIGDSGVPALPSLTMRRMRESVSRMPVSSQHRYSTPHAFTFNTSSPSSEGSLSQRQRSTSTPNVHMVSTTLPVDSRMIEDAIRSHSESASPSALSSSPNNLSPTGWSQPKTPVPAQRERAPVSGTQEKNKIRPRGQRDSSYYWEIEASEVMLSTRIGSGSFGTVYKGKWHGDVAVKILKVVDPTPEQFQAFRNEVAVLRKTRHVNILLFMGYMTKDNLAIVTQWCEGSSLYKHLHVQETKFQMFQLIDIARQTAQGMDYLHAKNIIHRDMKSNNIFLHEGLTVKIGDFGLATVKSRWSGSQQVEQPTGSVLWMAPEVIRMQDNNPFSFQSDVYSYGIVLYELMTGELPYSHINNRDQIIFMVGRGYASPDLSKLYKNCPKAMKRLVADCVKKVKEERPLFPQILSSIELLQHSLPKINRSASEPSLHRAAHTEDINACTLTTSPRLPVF

[24] = molecular target: T4, Dual specificity mitogen-activated protein kinase kinase 5 (Homo sapiens) (UniProt Q13163); assay: Inhibition of human wild type partial length MEK5 (L98 to P448 residues) expressed in mammalian expression system at 1 uM measured by Kinomescan assay
T4 sequence (whole entry): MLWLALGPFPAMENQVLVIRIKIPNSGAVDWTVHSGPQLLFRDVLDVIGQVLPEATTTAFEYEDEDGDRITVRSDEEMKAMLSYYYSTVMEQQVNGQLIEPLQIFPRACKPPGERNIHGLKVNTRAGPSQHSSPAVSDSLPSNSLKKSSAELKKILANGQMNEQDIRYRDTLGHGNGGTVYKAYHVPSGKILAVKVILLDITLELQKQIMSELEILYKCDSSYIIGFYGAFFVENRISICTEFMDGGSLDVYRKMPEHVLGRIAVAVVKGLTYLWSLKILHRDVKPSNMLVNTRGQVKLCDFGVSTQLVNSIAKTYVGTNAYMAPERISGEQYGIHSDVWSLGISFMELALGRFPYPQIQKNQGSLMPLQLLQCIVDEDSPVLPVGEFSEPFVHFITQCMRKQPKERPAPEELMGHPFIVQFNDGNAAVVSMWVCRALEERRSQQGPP

[25] = Metabolic stability in human liver microsomes assessed as half life by microsome assay; type: ADME
[26] = molecular target: Mitogen-activated protein kinase 10 (Homo sapiens) (UniProt P53779); assay: Inhibition of wild type partial length human JNK3 (V28 to Q422 residues) expressed in mammalian expression system at 10 uM measured by Kinomescan assay; summary of the method: as §1
[27] = molecular target: T3, Dual specificity mitogen-activated protein kinase kinase 7 (Homo sapiens); assay: Inhibition of human wild type full length MEK7 (M1 to R417 residues) expressed in mammalian expression system at 1 uM measured by Kinomescan assay
[28] = molecular target: T4, Dual specificity mitogen-activated protein kinase kinase 5 (Homo sapiens); assay: Inhibition of human wild type partial length MEK5 (L98 to P448 residues) expressed in mammalian expression system at 10 uM measured by Kinomescan assay; summary of the method: as §1
Cytochrome P450 2D6 = Cytochrome P450 2D6 (Homo sapiens, UniProt P10635); assay: Inhibition of CYP2D6 (unknown origin); type: ADME
Cytochrome P450 2D6, sequence (P10635 whole entry): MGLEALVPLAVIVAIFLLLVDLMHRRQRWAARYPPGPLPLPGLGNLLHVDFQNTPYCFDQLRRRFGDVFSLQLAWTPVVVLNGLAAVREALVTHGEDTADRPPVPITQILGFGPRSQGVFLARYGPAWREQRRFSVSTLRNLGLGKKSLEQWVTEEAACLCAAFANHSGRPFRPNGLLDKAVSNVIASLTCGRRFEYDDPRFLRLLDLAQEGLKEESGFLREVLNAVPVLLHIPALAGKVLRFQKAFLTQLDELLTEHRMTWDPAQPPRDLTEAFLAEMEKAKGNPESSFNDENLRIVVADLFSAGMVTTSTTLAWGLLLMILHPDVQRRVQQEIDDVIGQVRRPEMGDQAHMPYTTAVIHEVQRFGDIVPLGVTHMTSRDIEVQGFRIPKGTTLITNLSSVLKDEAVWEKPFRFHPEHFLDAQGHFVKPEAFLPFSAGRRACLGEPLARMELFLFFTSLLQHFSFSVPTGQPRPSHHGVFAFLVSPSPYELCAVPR

Cytochrome P450 2C19 = Cytochrome P450 2C19 (Homo sapiens, UniProt P33261); assay: Inhibition of CYP2C19 (unknown origin); type: ADME
Cytochrome P450 2C19, sequence (P33261 whole entry): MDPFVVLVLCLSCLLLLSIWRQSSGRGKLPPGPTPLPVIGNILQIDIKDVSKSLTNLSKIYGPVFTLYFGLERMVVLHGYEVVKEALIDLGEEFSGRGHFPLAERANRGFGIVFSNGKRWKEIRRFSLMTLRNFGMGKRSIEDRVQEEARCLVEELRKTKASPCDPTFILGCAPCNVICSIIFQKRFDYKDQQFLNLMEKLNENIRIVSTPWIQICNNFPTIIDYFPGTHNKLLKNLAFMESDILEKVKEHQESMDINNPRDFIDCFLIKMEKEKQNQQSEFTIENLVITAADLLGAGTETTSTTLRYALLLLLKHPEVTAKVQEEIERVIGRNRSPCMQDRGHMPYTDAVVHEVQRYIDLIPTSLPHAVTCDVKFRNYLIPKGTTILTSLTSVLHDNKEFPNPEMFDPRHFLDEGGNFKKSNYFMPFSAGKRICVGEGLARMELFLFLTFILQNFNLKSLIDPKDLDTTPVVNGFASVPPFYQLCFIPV

SMILES: NC(=O)c1ccc(NS(=O)(=O)c2cccc(-c3n[nH]c4cc(F)ccc34)c2)cc1
- inhibition [1]: Active
- inhibition [2]: inactive
- inhibition [3]: inactive
- inhibition (INH) (Cytochrome P450 1A2): Active
- inhibition [4]: inactive
- inhibition [5]: Active
- inhibition [6]: inactive
- inhibition (INH) (Cytochrome P450 3A5): Not Active
- Activity (MIA PaCa-2 [7]): Active
- inhibition [8]: inactive
- inhibition [9]: 86%
- inhibition [10]: 97%
- inhibition (INH) (Cytochrome P450 3A4): Not Active
- inhibition (INH) (Cytochrome P450 2C9): Active
- inhibition [11]: Active
- Activity (HPAF-II [12]): Active
- Activity (HPAF-II [13]): Active
- inhibition [14]: 99%
- inhibition [15]: Active
- inhibition [16]: 99%
- inhibition [17]: Active
- inhibition [18]: 48%
- Activity (MIA PaCa-2 [19]): Active
- inhibition [20]: Active
- inhibition [21]: Active
- inhibition [22]: Active
- inhibition [23]: inactive
- inhibition [24]: 87%
- half-life [25]: > 185 min
- inhibition [26]: Active
- inhibition [27]: 74%
- inhibition [28]: 99%
- inhibition (INH) (Cytochrome P450 2D6): Active
- inhibition (INH) (Cytochrome P450 2C19): Active
